Only some compounds are listed: those with a hit (about 1.4% of all), similar ones and a draw of the others.
ABCB6 inh MLPCN: inhibitors of human ABC transporter ABCB6 | Q9NP58 | K562-ABCB6 porphyrin accumulation, flow cytometry, 1 h; active compounds read low | fluorescence ratio to DMSO, % at 10 µM | 360,000 compounds, 0.19% hits | AID 602162;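 active means fluorescence ratio to DMSO below 75%, the collection mean minus 3 SD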;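 further: signal is porphyrin accumulated inside mitochondria; lower ratio means ABCB6 inhibition with less porphyrin fluorescence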
CHT allo act: allosteric activators of human choline transporter CHT; Q9GZV3; CHT-expressing cells, membrane potential dye, choline EC20; active compounds read high; LV-AA mutant CHT in HEK293 cells; B-score at 10 µM; 310,000 compounds, 0.49% hits; AID 488977;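 active means initial fluorescence not abnormally high and integrated response B-score, plate-corrected, over 3 SD above library mean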
Target sequence (Q9GZV3 whole entry, looked up): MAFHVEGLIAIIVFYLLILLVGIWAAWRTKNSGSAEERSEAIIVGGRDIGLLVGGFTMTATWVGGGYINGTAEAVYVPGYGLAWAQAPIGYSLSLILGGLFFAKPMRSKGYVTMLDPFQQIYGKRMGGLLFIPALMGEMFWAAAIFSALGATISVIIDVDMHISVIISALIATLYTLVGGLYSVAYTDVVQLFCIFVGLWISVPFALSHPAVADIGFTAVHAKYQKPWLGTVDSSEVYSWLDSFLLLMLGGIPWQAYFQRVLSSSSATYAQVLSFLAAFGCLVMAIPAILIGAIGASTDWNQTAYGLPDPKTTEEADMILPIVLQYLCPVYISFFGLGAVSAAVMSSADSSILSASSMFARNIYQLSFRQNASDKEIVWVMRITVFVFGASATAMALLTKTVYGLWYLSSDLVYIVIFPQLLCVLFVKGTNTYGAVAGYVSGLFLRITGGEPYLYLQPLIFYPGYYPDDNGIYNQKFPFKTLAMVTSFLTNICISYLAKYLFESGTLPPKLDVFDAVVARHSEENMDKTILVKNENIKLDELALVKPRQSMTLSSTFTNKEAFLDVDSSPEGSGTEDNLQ
CHT block: human CHT choline transport inhibition; Q9GZV3; CHT-expressing cells, membrane potential dye, choline response; active compounds read low; B-score at 10 µM; 310,000 compounds, 0.86% hits;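 active means B-score over 3 SD under the library average, and starting fluorescence ratio not unusually high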;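 further: choline stimulus applied at its EC90 after an EC20 pre-addition; B-score computed on integrated fluorescence ratio after choline addition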
TNAP inh noacc: blocks human TNAP activity with no phosphate acceptor present. inhibition, % at 20 µM. purified TNAP, CDP-star luminescence, 30 min. P05186. AID 1012. 200,000 compounds, 0.26% hits;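 active means tissue-nonspecific alkaline phosphatase inhibition above about 50% at 20 µM in the single-dose screen, limit read from the data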
TNAP act hiacc: activators of human TNAP at high phosphate acceptor concentration; P05186; purified TNAP, CDP-star luminescence, 1 M DEA, 30 min; active compounds read high; 0 = EDTA background, 1 = DMSO-only activity; activation factor at 20 µM; 200,000 tested, under 10 active;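 active means activation factor at least 2 at 20 µM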
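Test system – human TNAP · Doses – 20 µM single point · Incubation – 30 min, room temperature · Signal – luminescent substrate turnover signal · Read-out basis – activation factor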
TNAP inh hiacc: TNAP (human) inhibition, high acceptor. inhibition, % at 20 µM. purified TNAP, CDP-star luminescence, 1 M DEA. AID 1135. 200,000 compounds, 0.03% hits;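 active means over 50% inhibition of tissue-nonspecific alkaline phosphatase at 20 µM in the single-dose screen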
CHT inh conf: human CHT inhibition, confirmatory screen | shares compounds with CHT block | CHT-expressing cells, choline membrane potential dye; LV-to-AA substituted CHT, HEK293 cells | AID 493221 | CHT activity remaining % of control (active compounds read low), % at 10 µM | 2,400 compounds, 70% hits;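 active means choline transporter activity left, mean of duplicates at 10 µM, below buffer-only control mean minus 3 SD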;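 further: depolarization triggered by choline at its EC90 following an EC20 pre-addition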
HEK293 MPD ctr: CHT inhibitor counter-screen hit in parental HEK293 cells | membrane potential ratio readout (active if shifted either direction beyond buffer ±3SD; no single direction) at 10 µM | 2,400 compounds, 4% hits | membrane potential dye, choline response; active = decrease or increase beyond buffer ±3SD | shares compounds with CHT block | AID 493222;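 further: parental cells lack the transporter so any hit is non-specific; ratio is peak minus trough fluorescence over baseline after EC90 choline challenge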
Large screens that a line does not name were inactive (follow-up assays come after a bar, where shown).

CCSc1nnc(NC(=O)C(C(F)(F)F)C(F)(F)F)s1	none
CC1(C(=O)NCCOc2ccccc2Cl)CC1(Cl)Cl (configuration not stated)	none (no result: TNAP inh noacc, TNAP act hiacc, TNAP inh hiacc)
CCn1c(=O)cc(OCC(=O)NCCCN2CCC(C)CC2)c2ccccc21	none
Cc1ccc(C(=O)N2CCN(c3ccccc3)CC2)cc1S(=O)(=O)N1CCCC1	CHT block -9.52 | CHT inh conf 55.4% | HEK293 MPD ctr inactive
CCCn1c(=O)c2ccccc2n2c(SCCOc3ccccc3)nnc12	CHT block -6.24 | CHT inh conf inactive | HEK293 MPD ctr inactive
COc1cc(CNCCc2ccccc2)cc(Br)c1OCC(=O)Nc1ccccc1C	CHT block -8.4 | CHT inh conf 43% | HEK293 MPD ctr inactive
Cc1ccc(S(=O)(=O)CCC(=O)OC(C)C(=O)N2CCc3ccccc32)cc1 (configuration not stated)	CHT block -7.38 (no result: TNAP inh noacc, TNAP act hiacc, TNAP inh hiacc) | CHT inh conf 36.7% | HEK293 MPD ctr inactive
COc1ccc(C(=O)Nc2nc(CC(=O)NCCc3ccccc3)cs2)cc1	CHT block -5.1 (no result: TNAP inh noacc, TNAP act hiacc, TNAP inh hiacc) | CHT inh conf inactive | HEK293 MPD ctr inactive
CCCCN(CCCC)CCNC(=O)c1cn(CC)c2ccc(S(=O)(=O)N3CCc4ccccc4C3)cc2c1=O	CHT block -9.2 (no result: TNAP inh noacc, TNAP act hiacc, TNAP inh hiacc) | CHT inh conf 12% | HEK293 MPD ctr inactive
Cn1cc(/C=C2\SC(=O)N(c3ccccc3)C2=O)c2ccccc21	CHT block -6.5 | CHT inh conf inactive | HEK293 MPD ctr inactive
CN(C)c1ccc(/C=C2\Oc3ccc(C#Cc4cccc(N)c4)cc3C2=O)cc1	none (no result: CHT allo act, CHT block, TNAP inh noacc, TNAP act hiacc, TNAP inh hiacc)
Cc1cc(SCC(=O)Nc2cccc(S(=O)(=O)NC3=NCCCCC3)c2)c(C)cc1Br	CHT block -4.96 | CHT inh conf inactive | HEK293 MPD ctr inactive
Cc1ccc(S(=O)(=O)N(C)c2c(C)ccc(S(=O)(=O)NC(C)(C)C)c2C)cc1	none
CCCCCCCOC(=O)C[N+](C)(C)CCOC1CC2CCC1(C)C2(C)C (configuration not stated)	none (no result: CHT allo act, CHT block)
COc1ccc(OCc2cc(C(=O)NC(C)c3nc(C)cs3)no2)c(Cl)c1 (configuration not stated)	none (no result: CHT allo act, CHT block, TNAP inh noacc, TNAP act hiacc, TNAP inh hiacc)
O=S(=O)(NCc1csc(-c2cccs2)n1)c1cccc(C(F)(F)F)c1	CHT block -5.49 (no result: TNAP inh noacc, TNAP act hiacc, TNAP inh hiacc) | CHT inh conf 53.8% | HEK293 MPD ctr inactive
COc1c(C=O)c2c(c(OC)c1OC)-c1ccc(OC)c(=O)cc1C(NC(C)=O)CC2 (configuration not stated)	none (no result: CHT allo act, CHT block, TNAP inh noacc, TNAP act hiacc, TNAP inh hiacc)
O=C(N/N=C/c1ccco1)c1cc(-c2ccc(Cl)cc2)n[nH]1	none (no result: TNAP inh noacc, TNAP act hiacc, TNAP inh hiacc)
O=C(C1CCN(CCCc2ccccc2)CC1)N(CCc1ccccc1)Cc1ccccc1	CHT block -8.15 | CHT inh conf 23.1% | HEK293 MPD ctr 3.46
CCC(C)NC(=O)Cn1cnc2sc(C)c(S(=O)(=O)N3CCCCC3)c2c1=O (configuration not stated)	none (no result: TNAP inh noacc, TNAP act hiacc, TNAP inh hiacc)
NNc1nc(-c2ccccc2Cl)nc2sc3c(c12)CCCC3	none
CCn1cc(C(=O)NCCCN2CC(C)CC(C)C2)c(=O)c2cc(S(=O)(=O)N(C)C)ccc21 (configuration not stated)	none
NC(=O)Cn1c(=O)n(CCC(=O)NCCSCc2ccccc2)c(=O)c2ccccc21	none
CCOC(=O)c1oc2nc(CC(C)C)c3c(c2c1N)CCCC3	CHT block -11.5 (no result: TNAP inh noacc, TNAP act hiacc, TNAP inh hiacc) | CHT inh conf 12.6% | HEK293 MPD ctr inactive
O=C(O)CC(NC(=O)c1sc2ccccc2c1Cl)c1ccc(OC2CCCC2)cc1 (configuration not stated)	CHT block -5.17 | CHT inh conf 28.0% | HEK293 MPD ctr inactive
CS(=O)(=O)n1nc(OC(=O)c2cccc3ccccc23)cc1N	CHT block -5.45 | CHT inh conf 63.1% | HEK293 MPD ctr inactive
Cc1nn(-c2ccccc2)c(Cl)c1CN(C(=O)CCl)c1ccc(Cl)cc1	none
CC(=O)c1c(C)[nH]c(C(=O)OC(C)C(=O)NC2CCCCC2)c1C (configuration not stated)	none (no result: CHT allo act, CHT block, TNAP inh noacc, TNAP act hiacc, TNAP inh hiacc)
O=C(C[n+]1cc(Br)cc(Br)c1)c1ccccc1	none (no result: TNAP inh noacc, TNAP act hiacc, TNAP inh hiacc)
COc1ccc(S(=O)(=O)N2CCN(CC(=O)NCCc3cccs3)CC2)cc1	none (no result: CHT allo act, CHT block, TNAP inh noacc, TNAP act hiacc, TNAP inh hiacc)
CC(NCCC(Cc1ccccc1)c1ccco1)c1ccccc1 (configuration not stated)	none (no result: TNAP inh noacc, TNAP act hiacc, TNAP inh hiacc)
Cn1c(=O)cc(OCC(=O)NCCC2=CCCCC2)c2ccccc21	none
CC1CCN(S(=O)(=O)c2ccc3c(c2)N(CC(=O)NCCN2C(C)CCCC2C)C(=O)CS3)CC1 (configuration not stated)	CHT block -10.4 (no result: TNAP inh noacc, TNAP act hiacc, TNAP inh hiacc) | CHT inh conf 17.0% | HEK293 MPD ctr inactive
O=C(N/N=C/c1cccc([N+](=O)[O-])c1)c1cc(-c2ccc3c(c2)OCO3)n[nH]1	none (no result: TNAP inh noacc, TNAP act hiacc, TNAP inh hiacc)
COc1ccc(CCNC(=O)c2cc(-c3ccccc3)c(N3CCOCC3)s2)c(OC)c1OC	none (no result: TNAP inh noacc, TNAP act hiacc, TNAP inh hiacc)
CN=c1scc(-c2ccc([N+](=O)[O-])cc2)n1/N=C/c1ccco1	none
Cc1cc(S(=O)(=O)NCc2ccncc2)c(C)cc1Br	CHT block -5.01 (no result: TNAP inh noacc, TNAP act hiacc, TNAP inh hiacc) | CHT inh conf 67.0% | HEK293 MPD ctr inactive
O=S(=O)(NCc1csc(-c2cccs2)n1)c1ccc(Cl)cc1	CHT block -6.63 (no result: TNAP inh noacc, TNAP act hiacc, TNAP inh hiacc) | CHT inh conf 70.3% | HEK293 MPD ctr inactive
COc1cc(OC)cc(-c2nc(N)n[nH]2)c1	none
COC(=O)COc1ccc(S(=O)(=O)N2CCN(c3ccccc3F)CC2)cc1	CHT block -5.2 | CHT inh conf inactive | HEK293 MPD ctr inactive
CCCc1nc(NCCO)c(C#N)c2c1CCCC2	CHT block -8 (no result: TNAP inh noacc, TNAP act hiacc, TNAP inh hiacc) | CHT inh conf inactive | HEK293 MPD ctr inactive
Oc1c(Br)cc(/C=N/NC(=S)NCc2ccco2)cc1Br	CHT block -5.06 (no result: TNAP inh noacc, TNAP act hiacc, TNAP inh hiacc) | CHT inh conf 67.3% | HEK293 MPD ctr inactive
CCn1c(SCc2nc3scc(-c4ccccc4)c3c(=O)[nH]2)nnc1-c1cccs1	CHT block -7.3 | CHT inh conf inactive | HEK293 MPD ctr inactive
CC(=O)C1=C(O)C=C(c2ccco2)CC1c1ccco1 (configuration not stated)	CHT block -5.05 | CHT inh conf inactive | HEK293 MPD ctr inactive
CCCCN(C)CCNC(=O)CN1C(=O)CSc2ccc(S(=O)(=O)N3CCCC3)cc21	CHT block -5.73 (no result: TNAP inh noacc, TNAP act hiacc, TNAP inh hiacc) | CHT inh conf 58.3% | HEK293 MPD ctr inactive

Screening data (PubChem)
